Test results taken from ChEMBL document CHEMBL3877322, “Design, synthesis, molecular modeling and anti-hyperglycemic evaluation of novel quinoxaline derivatives as potential PPARγ and SUR agonists” (Bioorg Med Chem, 2017).

What was measured:
[1] = Agonist activity at SUR in Wistar rat islets of pancreas assessed as induction of glucose-stimulated insulin secretion preincubated for 1 hr followed by glucose addition measured after 30 mins by sandwich ELISA
Method in brief: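 Islets from fed male-unspecified Wistar rats (200-250 g), pilocarpine-pretreated i.p., isolated by collagenase, then cultured overnight at 16 mmol/l glucose in CMRL-1066 with L-glutamine, gentamycin and 10% FCS at 37°C. Exposed 1 h to compound in DMSO (5, 10, 15, 20 uM), washed in Ringer HEPES, then 30 min at 37°C with 16.7 mmol/l glucose. Insulin measured by rat insulin sandwich ELISA (A450); EC50 reported.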

Rattus norvegicus [2] = assay: Antihyperglycemic activity in Swiss albino rat model of streptozotocin-induced hyperglycemia assessed as reduction in blood glucose level at 0.36 mg/kg, po measured after 3 hrs by glucometer relative to control; format: functional; design: scale not given: the % may be the effect or the level left
Method in brief: (§1)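 Adult male Swiss albino rats (200-300 g) acclimatized 24 h, then given streptozotocin 60.00 mg/kg i.p. in 0.90% sodium citrate buffer pH 4.50. Those with glucose >250.00 mg/dl at 72 h were used, six per group. Single oral dose; diabetic controls received 1% gum acacia vehicle. Tail blood glucose read by glucometer at 0 and 3 h; % reduction calculated.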

Rattus norvegicus [3] = assay: Antihyperglycemic activity in Swiss albino rat model of streptozotocin-induced hyperglycemia assessed as reduction in blood glucose level at 20 mg/kg, po measured after 3 hrs by glucometer relative to control; format: functional; design: scale not given: the % may be the effect or the level left; method in brief: as §1
[4] = target: T1, Peroxisome proliferator-activated receptor gamma (Homo sapiens, UniProt P37231); assay: Displacement of fluormone-PPARgamma Green from recombinant human N-terminal GST-tagged PPARgamma-LBD by fluorescence polarization assay
T1 sequence (P37231 whole entry): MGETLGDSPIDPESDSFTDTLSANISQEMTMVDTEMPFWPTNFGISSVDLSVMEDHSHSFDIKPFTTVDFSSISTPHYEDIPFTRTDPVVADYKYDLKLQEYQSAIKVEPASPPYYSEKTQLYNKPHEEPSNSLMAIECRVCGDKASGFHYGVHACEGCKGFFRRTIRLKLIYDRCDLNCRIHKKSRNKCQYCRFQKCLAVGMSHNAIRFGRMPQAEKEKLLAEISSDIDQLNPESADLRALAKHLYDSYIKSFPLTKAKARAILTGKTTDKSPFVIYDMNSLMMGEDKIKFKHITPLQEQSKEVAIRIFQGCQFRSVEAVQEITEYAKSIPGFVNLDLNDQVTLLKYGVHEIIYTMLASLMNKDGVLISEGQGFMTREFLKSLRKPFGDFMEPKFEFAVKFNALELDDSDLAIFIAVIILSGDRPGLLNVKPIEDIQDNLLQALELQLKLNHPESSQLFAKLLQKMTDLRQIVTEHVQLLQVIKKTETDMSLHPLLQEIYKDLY

| SMILES | EC50 [1] | Activity (Rattus norvegicus [2]) | Activity (Rattus norvegicus [3]) | IC50 [4] |
| --- | --- | --- | --- | --- |
| CCC1=C(C)CN(C(=O)NCCc2ccc(S(=O)(=O)NC(=O)NC3CCC(C)CC3)cc2)C1=O (stereo unspecified) | 0.73 to 4 µM | 26.53% |  |  |
| Cc1nc2ccccc2n(CC(=O)Nc2ccc(S(=O)(=O)NC(=O)Nc3ccccc3)cc2)c1=O |  |  | 25.15% |  |
| O=C(CN1CC(=O)Nc2ccccc21)Nc1ccc(S(=O)(=O)NC(=S)NC2CCCCC2)cc1 |  |  | 13.08% |  |
| Cc1nc2ccccc2n(CC(=O)Nc2ccc(S(=O)(=O)NC(=O)NC3CCCCC3)cc2)c1=O | 0.92 µM |  | 50.58% | 0.482 µM |
| O=C(CN1CC(=O)Nc2ccccc21)Nc1ccc(S(=O)(=O)NC(=S)Nc2ccccc2)cc1 |  |  | 2.88% |  |
| O=C1CN(C(=O)CNc2ccc(S(=O)(=O)NC(=O)Nc3ccccc3)cc2)c2ccccc2N1 |  |  | 22.01% |  |
| Cc1nc2ccccc2n(CC(=O)Nc2ccc(S(=O)(=O)NC(=S)NC3CCCCC3)cc2)c1=O | 2.69 µM |  | 33.23% | 0.35 µM |
| CCCCNC(=O)NS(=O)(=O)c1ccc(NCC(=O)N2CC(=O)Nc3ccccc32)cc1 | 1.95 µM |  | 40.55% | 1.32 µM |
| CCCCNC(=S)NS(=O)(=O)c1ccc(NC(=O)Cn2c(=O)c(C)nc3ccccc32)cc1 | 2.82 µM |  | 43.84% | 0.369 µM |
| O=C(CN1CC(=O)Nc2ccccc21)Nc1ccc(S(=O)(=O)NC(=O)NC2CCCCC2)cc1 | 1.54 µM |  | 39.81% | 1.15 µM |
| O=C(CN1CC(=O)Nc2ccccc21)Nc1ccc(S(=O)(=O)NC(=O)Nc2ccccc2)cc1 |  |  | 21.89% |  |
| CCCCNC(=O)NS(=O)(=O)c1ccc(NC(=O)Cn2c(=O)c(C)nc3ccccc32)cc1 | 0.98 µM |  | 40.55% | 0.491 µM |
| CCCCNC(=S)NS(=O)(=O)c1ccc(NC(=O)CN2CC(=O)Nc3ccccc32)cc1 |  |  | 30.75% |  |
| O=C1CN(C(=O)CNc2ccc(S(=O)(=O)NC(=O)NC3CCCCC3)cc2)c2ccccc2N1 | 1.89 µM |  | 49.62% | 1.14 µM |
| Cc1nc2ccccc2n(CC(=O)Nc2ccc(S(=O)(=O)NC(=S)Nc3ccccc3)cc2)c1=O |  |  | 20.54% |  |
| CCCCNC(=O)NS(=O)(=O)c1ccc(NC(=O)CN2CC(=O)Nc3ccccc32)cc1 | 1.69 µM |  | 45.1% | 1.29 µM |
| Cc1ccc(NC(=S)NS(=O)(=O)c2ccc(CCNS(=O)(=O)c3ccccc3)cc2)cc1 | 100 µM |  |  |  |
| COc1ccc(NC(=S)NS(=O)(=O)c2ccc(CCNS(=O)(=O)c3ccccc3)cc2)cc1 | 1000 µM |  |  |  |
| O=S(=O)(NCCc1ccc(S(=O)(=O)NC(=S)Nc2ccc(Cl)cc2)cc1)c1ccc(Cl)cc1 | 33.3 µM |  |  |  |
| COc1ccc(NC(=S)NS(=O)(=O)c2ccc(CCNS(=O)(=O)c3ccc(Cl)cc3)cc2)cc1 | 33.3 µM |  |  |  |
| O=C(NC1CCCCC1)NS(=O)(=O)c1ccc(CCNS(=O)(=O)c2ccccc2)cc1 | 12.5 µM |  |  |  |
| CC1CCC(NC(=O)NS(=O)(=O)c2ccc(CCNS(=O)(=O)c3ccc(Cl)cc3)cc2)CC1 (stereo unspecified) | 2.04 µM |  |  |  |
| CC1CCC(NC(=O)NS(=O)(=O)c2ccc(CCNS(=O)(=O)c3ccc(Br)cc3)cc2)CC1 (stereo unspecified) | 1.6 µM |  |  |  |
| CC1CCC(NC(=O)NS(=O)(=O)c2ccc(CCNS(=O)(=O)c3ccccc3)cc2)CC1 (stereo unspecified) | 3.4 µM |  |  |  |
| O=C(NC1CCCCC1)NS(=O)(=O)c1ccc(CCNS(=O)(=O)c2ccc(Cl)cc2)cc1 | 3.1 µM |  |  |  |
| O=C(NC1CCCCC1)NS(=O)(=O)c1ccc(CCNS(=O)(=O)c2ccc(Br)cc2)cc1 | 2.4 µM |  |  |  |
| CC(=O)Nc1ccc(S(=O)(=O)NCCc2ccc(S(=O)(=O)NC(=O)NC3CCC(C)CC3)cc2)cc1C (stereo unspecified) | 7.14 µM |  |  |  |
| CC(=O)Nc1ccc(S(=O)(=O)NCCc2ccc(S(=O)(=O)NC(=O)NC3CCC(C)CC3)cc2)cc1 (stereo unspecified) | 20 µM |  |  |  |
| O=S(=O)(NCCc1ccc(S(=O)(=O)NC(=S)Nc2ccc(Cl)cc2)cc1)c1ccccc1 | 33.3 µM |  |  |  |
